One block for each compound: values may come before it. Active and inactive are the calls of the source.
Tests used:
HeLa [1] = test: Induction of cell cycle arrest in human HeLa cells assessed as accumulation of cells at S phase at 5 uM incubated for 48 hrs by 7-AAD staining based flow cytometry analysis (reference value: 5%); assay type: functional
Summary of the method: (§1)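 HeLa seeded at 50% confluence, treated after 24 h with 5 or 10 µM for 24 or 48 h. Adherent plus floating cells fixed in ice-cold 70% ethanol overnight at -20 °C, stained with 7-AAD 20 min at room temperature; 20000 events per sample by flow cytometry; phase percentages compared with control.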

A498 = test: Antiproliferative activity against human A498 cells assessed as reduction in cell growth at 4 to 16 uM incubated for 72 hrs in presence of extrusion-pump inhibitor, SS26 by CellTox based fluorescence analysis; assay type: functional; conditions: dose 4-16 µM
Summary of the method: (§2)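 A498, A-704, A549 and HT1197 cells (DMEM high glucose, 10% FBS, 37 °C, 5% CO2) plated 500/well with SiR-DNA 0.5 µM and CellTox Green 0.8x, treated next day at 1, 2, 4, 8, 16 µM alone or with EPI SS26 at fixed 1 µM, 0.3% DMSO. Nuclei and dead cells imaged at 0, 24, 48, 72 h; percentage growth calculated; three technical replicates.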

HeLa [2] = test: Induction of cell cycle arrest in human HeLa cells assessed as accumulation of cells at S phase at 5 uM incubated for 24 hrs by 7-AAD staining based flow cytometry analysis (reference value: 5%); assay type: functional; summary of the method: as §1
[3] = Antiproliferative activity against human NSC lung cancer cells assessed as reduction in cell viability measured after 24 to 48 hrs by XTT assay; assay type: functional; conditions: Non-small cell lung cancer cell line, time 24-48 hrs; for CC50: read-out: LC50 (the source's name)
HeLa [4] = test: Induction of cell cycle arrest in human HeLa cells assessed as accumulation of cells at G0/G1 phase at 10 uM incubated for 48 hrs by 7-AAD staining based flow cytometry analysis (reference value: 65%); assay type: functional; summary of the method: as §1
[5] = Antiproliferative against human melanoma cells assessed as reduction in cell growth incubated for 24 to 48 hrs by XTT assay; assay type: functional; conditions: Panel melanoma (Carcinoma cell lines), time 24-48 hrs; for CC50: read-out: LC50 (the source's name)
Summary of the method: (§3)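 NCI60 panel screen by the NCI Developmental Therapeutics Program: single dose of 10 µM first; compounds meeting inhibition criteria retested at five 10-fold dilutions, 100 µM to 0.01 µM; GI50, TGI and LC50 derived.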

HT1197 = test: Antiproliferative activity against human HT1197 cells assessed as reduction in cell growth at 4 to 16 uM incubated for 72 hrs in presence of extrusion-pump inhibitor, SS26 by CellTox based fluorescence analysis; assay type: functional; conditions: dose 4-16 µM; summary of the method: as §2
Tubulin (Homo sapiens) [6] = target: T1, Tubulin (Homo sapiens) (UniProt P68371+Q9H4B7+P0DPH7+P68366+Q13509+Q71U36+P04350+Q3ZCM7+P07437+P68363+Q9BQE3+Q6PEY2+Q13885+Q9BVA1+Q9BUF5); test: Disruption of microtubules in human HeLa cells assessed as beta-tubulin disassembly at 50 to 500 nM incubated for 24 hrs by high-content confocal microscopy; assay type: cell-based; conditions: dose 50-500 nM
Summary of the method: (§4)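 HeLa treated 24 h at 10, 25, 50, 100 and 500 nM, stained for β-tubulin and nuclei (DAPI), imaged by high-content confocal microscopy; tubulin disassembly and cell dimension compared with controls.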

Tubulin (Homo sapiens) [7] = target: T1, Tubulin (Homo sapiens); test: Disruption of microtubules in human HeLa cells assessed as increase in cytoplasmic dimensions at 50 nM incubated for 24 hrs by high-content confocal microscopy relative to control; assay type: cell-based; summary of the method: as §4
[8] = Antiproliferative against human renal cancer cells assessed as reduction in cell growth incubated for 24 to 48 hrs by XTT assay; assay type: functional; conditions: Panel renal (Carcinoma cell lines), time 24-48 hrs; summary of the method: as §3
HeLa [9] = test: Induction of cell cycle arrest in human HeLa cells assessed as accumulation of cells at G2/M phase at 10 uM incubated for 48 hrs by 7-AAD staining based flow cytometry analysis (reference value: 30%); assay type: functional; summary of the method: as §1
HeLa [10] = test: Induction of cell cycle arrest in human HeLa cells assessed as accumulation of cells at S phase at 10 uM incubated for 48 hrs by 7-AAD staining based flow cytometry analysis (reference value: 5%); assay type: functional; summary of the method: as §1
HeLa [11] = test: Antiproliferative activity against human HeLa cells assessed as reduction in cell viability measured after 48 hrs by XTT assay; assay type: functional, cell-based
Summary of the method: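 HeLa (DMEM, 10% FBS, 37 °C, 5% CO2) seeded 1500 cells/well, treated 24 h later at 0.1–5 µM for 24 and 48 h; DMSO vehicle as control. XTT reagent 4 h at 37 °C, absorbance at 490 nm; IC50 calculated from viability; more than three independent experiments, each in triplicate.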

HeLa [12] = test: Induction of cell cycle arrest in human HeLa cells assessed as accumulation of cells at G0/G1 phase at 5 uM incubated for 48 hrs by 7-AAD staining based flow cytometry analysis (reference value: 65%); assay type: functional; summary of the method: as §1
[13] = Antiproliferative activity against human leukemia cells assessed as reduction in cell viability measured after 24 to 48 hrs by XTT assay; assay type: functional; conditions: Panel leukemia (Carcinoma cell lines), time 24-48 hrs; for CC50: read-out: LC50 (the source's name)
Sus scrofa [14] = species: Sus scrofa; test: Displacement of colchicine from pig tubulin assessed as reduction in colchicine effectiveness on tubulin assembly measured every 20 secs for 30 mins by fluorescence based analysis
HeLa [15] = test: Induction of cell cycle arrest in human HeLa cells assessed as accumulation of cells at S phase at 10 uM incubated for 24 hrs by 7-AAD staining based flow cytometry analysis (reference value: 5%); assay type: functional; summary of the method: as §1
[16] = system: Panel CNS (Carcinoma cell lines); test: Antiproliferative activity against human CNS cancer cells assessed as lethality measured after 24 to 48 hrs by XTT assay; assay type: functional; conditions: time 24-48 hrs
Summary of the method: (§5)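 NCI60 screen run by the NCI Developmental Therapeutics Program. A single 10 µM dose was first tested across the full 60-cell-line panel. Compounds meeting the inhibition selection criteria were then retested at five 10-fold dilutions from 100 µM to 0.01 µM. GI50, TGI and LC50 were reported as molar concentrations for each tumour-type group.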

Sus scrofa [17] = species: Sus scrofa; test: Inhibition of pig tubulin polymerization measuring every 20 sec for 30 mins by fluorescence based analysis
[18] = Antiproliferative activity against human colon cancer cells assessed as reduction in cell viability measured after 24 to 48 hrs by XTT assay; assay type: functional, Panel colon (Carcinoma cell lines); conditions: Colon carcinoma cell, time 24-48 hrs
[19] = Antiproliferative against human breast cancer cells assessed as reduction in cell growth incubated for 24 to 48 hrs by XTT assay; assay type: functional, Panel breast (Carcinoma cell lines); conditions: Breast carcinoma cell, time 24-48 hrs; summary of the method: as §3
A704 = test: Antiproliferative activity against human A704 cells assessed as reduction in cell growth at 4 to 16 uM incubated for 48 to 72 hrs in presence of extrusion-pump inhibitor, SS26 by CellTox based fluorescence analysis; assay type: functional; conditions: dose 4-16 µM, time 48-72 hrs; summary of the method: as §2
[20] = Antiproliferative against human prostate cancer cells assessed as reduction in cell growth incubated for 24 to 48 hrs by XTT assay; assay type: functional; conditions: Panel prostate (Carcinoma cell lines), time 24-48 hrs; summary of the method: as §3
[21] = system: Panel NCI-60 (60 carcinoma cell lines); test: Antiproliferative against human NCI-60 cells assessed as reduction in cell growth incubated for 24 to 48 hrs by XTT assay; assay type: functional; conditions: time 24-48 hrs; summary of the method: as §3
U-251 = test: Antiproliferative activity against human U-251 cells assessed as lethality measured after 24 to 48 hrs by XTT assay; assay type: functional; conditions: time 24-48 hrs; summary of the method: as §5
HeLa [22] = test: Induction of cell cycle arrest in human HeLa cells assessed as accumulation of cells at G2/M phase at 5 uM incubated for 48 hrs by 7-AAD staining based flow cytometry analysis (reference value: 30%); assay type: functional; summary of the method: as §1
HeLa [23] = test: Induction of cell cycle arrest in human HeLa cells assessed as accumulation of cells at G2/M phase at 5 uM incubated for 24 hrs by 7-AAD staining based flow cytometry analysis (reference value: 30%); assay type: functional; summary of the method: as §1
HeLa [24] = test: Induction of cell cycle arrest in human HeLa cells assessed as accumulation of cells at G0/G1 phase at 5 uM incubated for 24 hrs by 7-AAD staining based flow cytometry analysis (reference value: 65%); assay type: functional; summary of the method: as §1
HeLa [25] = test: Induction of incomplete cytokinesis with increased cell dimension in human HeLa cells at 0.3 uM measured after 48 hrs by fluorescence microscopy; assay type: functional, cell-based
A549 = test: Antiproliferative activity against human A549 cells assessed as reduction in cell growth at 4 to 16 uM incubated for 72 hrs in presence of extrusion-pump inhibitor, SS26 by CellTox based fluorescence analysis; assay type: functional; conditions: dose 4-16 µM; summary of the method: as §2
HeLa [26] = test: Induction of cell cycle arrest in human HeLa cells assessed as accumulation of cells at G2/M phase at 10 uM incubated for 24 hrs by 7-AAD staining based flow cytometry analysis (reference value: 30%); assay type: functional; summary of the method: as §1
[27] = Antiproliferative against human ovarian cancer cells assessed as reduction in cell growth incubated for 24 to 48 hrs by XTT assay; assay type: functional, Panel ovarian (Carcinoma cell lines); conditions: Ovarian carcinoma cell, time 24-48 hrs; summary of the method: as §3
[28] = system: Panel CNS (Carcinoma cell lines); test: Antiproliferative activity against human CNS cancer cells assessed as reduction in cell viability measured after 24 to 48 hrs by XTT assay; assay type: functional; conditions: time 24-48 hrs; for CC50: read-out: LC50 (the source's name)
HeLa [29] = test: Induction of cell cycle arrest in human HeLa cells assessed as accumulation of cells at G0/G1 phase at 10 uM incubated for 24 hrs by 7-AAD staining based flow cytometry analysis (reference value: 65%); assay type: functional; summary of the method: as §1
NCI-H522 = test: Antiproliferative activity against human NCI-H522 cells assessed as reduction in cell growth at […] measured after 24 to 48 hrs by XTT assay; assay type: functional; conditions: time 24-48 hrs, read-out: GI; summary of the method: as §3
CCRF-CEM [30] = test: Antiproliferative activity against human CCRF-CEM cells assessed as inhibition of cell growth at 10 uM measured after 24 to 48 hrs by XTT assay; assay type: functional; conditions: time 24-48 hrs, read-out: GI; summary of the method: as §3
CCRF-CEM [31] = test: Antiproliferative activity against human CCRF-CEM cells assessed as inhibition of cell proliferation measured after 96 hrs by MTT assay; assay type: functional, cell-based
[32] = read-out: LC50 (the source's name)

Compound: Cc1ccc(/C=C(\C#N)n2nnc3cc(F)c(F)cc32)cc1
Activity (HeLa [1]): 9%
Activity (A498): Active
Activity (HeLa [2]): 7%
GI50 [3]: 0.291 µM
TGI [3]: 1.12 µM
CC50 [3]: ≥ 6.78 µM
Activity (HeLa [4]): 10%
GI50 [5]: 0.36 µM
TGI [5]: ≥ 100 µM
CC50 [5]: ≥ 7.67 µM
Activity (HT1197): Active
Activity (Tubulin (Homo sapiens) [6]): Active
fold change (FC) (Tubulin (Homo sapiens) [7]): 3
GI50 [8]: 1.77 µM
TGI [8]: 7.41 µM
CC50 [8, 32]: ≥ 36.7 µM
Activity (HeLa [9]): 87%
Activity (HeLa [10]): 3%
IC50 (HeLa [11]): 3.2 µM
Activity (HeLa [12]): 41%
GI50 [13]: 0.391 µM
TGI [13]: ≥ 0.871 µM
CC50 [13]: > 100 µM
Activity (Sus scrofa [14]): Active
Activity (HeLa [15]): 14%
Activity [16]: >=90%
inhibition (Sus scrofa [17]): Active
GI50 [18]: 0.421 µM
TGI [18]: 1.53 µM
CC50 [18, 32]: ≥ 5.8 µM
GI50 [19]: 1.16 µM
LC50 [19]: > 100 µM
TGI [19]: ≥ 5.39 µM
Activity (A704): Active
GI50 [20]: 3.32 µM
TGI [20]: 15.6 µM
CC50 [20, 32]: 66.2 µM
GI50 [21]: ≤ 0.1 µM
TGI [21]: ≤ 1 µM
CC50 [21, 32]: ≤ 1 µM
Activity (U-251): >=90%
Activity (HeLa [22]): 50%
Activity (HeLa [23]): 54%
Activity (HeLa [24]): 39%
Activity (HeLa [25]): Active
Activity (A549): Active
Activity (HeLa [26]): 66%
GI50 [27]: 1.47 µM
TGI [27]: ≥ 6.08 µM
CC50 [27, 32]: ≥ 33.8 µM
GI50 [28]: 1.48 µM
TGI [28]: 2.94 µM
CC50 [28]: ≥ 5.83 µM
Activity (HeLa [29]): 20%
inhibition of growth (NCI-H522): 93%

Compound: N#C/C(=C\c1cccc2cnccc12)n1nnc2ccccc21
GI50 [3]: 0.532 µM
TGI [3]: ≥ 5.13 µM
CC50 [3]: > 100 µM
GI50 [5]: 2.04 µM
TGI [5]: > 100 µM
CC50 [5]: > 100 µM
inhibition of growth at 10 µM (CCRF-CEM [30]): 100%
GI50 [13]: 0.253 µM
TGI [13]: ≥ 24.3 µM
CC50 [13]: > 100 µM
GI50 [19]: 0.557 µM
LC50 [19]: > 100 µM
TGI [19]: ≥ 2.84 µM
GI50 [28]: 0.184 µM
TGI [28]: ≥ 3.61 µM
CC50 [28]: > 100 µM

IC50 (CCRF-CEM [31]): 0.2 µM
Compound: COc1ccc(/C=C(\C#N)n2nnc3ccccc32)cc1
